{
  "source": "ChEMBL document CHEMBL2021852",
  "about": "(ACS Med Chem Lett, 2011)",
  "key": {"Renin [1]": {"target": "T1, Renin (Homo sapiens, UniProt P00797)", "T1 sequence (P00797 whole entry)": "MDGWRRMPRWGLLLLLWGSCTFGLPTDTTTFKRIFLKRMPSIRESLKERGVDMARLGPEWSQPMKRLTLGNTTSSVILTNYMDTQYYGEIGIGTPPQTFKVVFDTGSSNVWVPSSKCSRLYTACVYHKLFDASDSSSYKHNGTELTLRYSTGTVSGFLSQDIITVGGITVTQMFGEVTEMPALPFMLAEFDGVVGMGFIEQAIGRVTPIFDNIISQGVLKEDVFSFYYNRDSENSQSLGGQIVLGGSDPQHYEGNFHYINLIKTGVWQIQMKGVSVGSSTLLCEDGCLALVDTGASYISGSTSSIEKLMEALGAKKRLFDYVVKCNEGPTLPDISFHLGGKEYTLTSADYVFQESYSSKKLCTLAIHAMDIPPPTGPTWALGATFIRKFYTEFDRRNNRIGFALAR", "experiment": "Inhibition of human recombinant renin using DABCYL-gamma-Abu-Ile-His-Pro-Phe-His-Leu-Val-Ile-His-Thr-EDANS as substrate for 60 mins by fluorimetry", "in_short": "(§1)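 Purified recombinant human renin measured in buffer; each value is the average of at least two replicates.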"}, "Renin [2]": {"target": "T1, Renin", "experiment": "Inhibition of human recombinant renin using H-Asp-Arg-Val-Tyr-Ile-His-Pro-Phe-His-Leu-Val-Ile-His-Asn-OH as substrate assessed as formation of angiotensin1 product after 2 hrs by competive radioimmunoassay", "in_short": "as §1"}, "Renin [3]": {"target": "T1, Renin", "experiment": "Inhibition of renin in human plasma assessed as formation of angiotensin1 product after 90 mins by competitive radioimmunoassay", "in_short": "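IC50 for renin inhibition determined in the presence of human plasma; each value is the average of at least two replicates.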"}, "Cytochrome P450 3A4": {"target": "Cytochrome P450 3A4 (Homo sapiens, UniProt P08684)", "sequence (P08684 whole entry)": "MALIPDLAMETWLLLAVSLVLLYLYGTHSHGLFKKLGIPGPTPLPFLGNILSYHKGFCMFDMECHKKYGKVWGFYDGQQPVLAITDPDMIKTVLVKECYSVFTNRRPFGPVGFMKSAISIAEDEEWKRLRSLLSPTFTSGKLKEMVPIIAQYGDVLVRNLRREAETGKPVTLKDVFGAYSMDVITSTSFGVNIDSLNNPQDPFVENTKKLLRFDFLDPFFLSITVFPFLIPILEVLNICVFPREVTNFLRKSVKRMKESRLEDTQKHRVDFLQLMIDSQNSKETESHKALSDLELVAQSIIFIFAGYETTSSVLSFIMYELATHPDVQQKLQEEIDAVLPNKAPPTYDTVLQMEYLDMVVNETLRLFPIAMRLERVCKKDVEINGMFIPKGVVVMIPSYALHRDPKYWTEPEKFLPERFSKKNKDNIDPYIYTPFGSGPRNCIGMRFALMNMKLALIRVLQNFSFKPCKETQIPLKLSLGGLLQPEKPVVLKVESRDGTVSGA", "experiment": "Inhibition of CYP3A4 using testosterone as substrate in human liver microsome for 20 mins by HPLC analysis", "format": "ADME, microsomes", "in_short": "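CYP3A4 inhibition measured in human liver microsomes; IC50 is the average of at least two replicates.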"}, "[4]": {"target": "T2, Cathepsin E (Homo sapiens) (UniProt P14091)", "T2 sequence (whole entry)": "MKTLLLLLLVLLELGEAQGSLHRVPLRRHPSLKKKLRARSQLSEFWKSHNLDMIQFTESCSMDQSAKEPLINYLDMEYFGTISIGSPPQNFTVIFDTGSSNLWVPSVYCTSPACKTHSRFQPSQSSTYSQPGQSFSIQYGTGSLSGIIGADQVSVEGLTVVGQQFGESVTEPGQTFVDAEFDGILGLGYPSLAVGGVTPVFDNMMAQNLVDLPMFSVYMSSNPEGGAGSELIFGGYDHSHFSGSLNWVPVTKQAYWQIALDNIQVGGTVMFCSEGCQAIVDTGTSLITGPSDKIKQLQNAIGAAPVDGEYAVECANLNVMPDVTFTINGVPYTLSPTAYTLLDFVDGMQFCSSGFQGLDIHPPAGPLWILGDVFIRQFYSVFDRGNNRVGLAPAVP", "experiment": "Inhibition of human recombinant cathepsin E using Mca-GKPILFFRLK(Dnp)-D-Arg-NH2 as substrate at 10 uM incubated for 10 mins prior to substrate addition measured for 1 hr by FRET analysis"}, "[5]": {"target": "Cathepsin D (Homo sapiens) (UniProt P07339)", "sequence (P07339 65-162 limits assumed)": "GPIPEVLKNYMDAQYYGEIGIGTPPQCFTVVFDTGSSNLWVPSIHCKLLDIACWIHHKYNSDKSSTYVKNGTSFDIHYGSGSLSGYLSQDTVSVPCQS", "sequence (P07339 169-412 limits assumed)": "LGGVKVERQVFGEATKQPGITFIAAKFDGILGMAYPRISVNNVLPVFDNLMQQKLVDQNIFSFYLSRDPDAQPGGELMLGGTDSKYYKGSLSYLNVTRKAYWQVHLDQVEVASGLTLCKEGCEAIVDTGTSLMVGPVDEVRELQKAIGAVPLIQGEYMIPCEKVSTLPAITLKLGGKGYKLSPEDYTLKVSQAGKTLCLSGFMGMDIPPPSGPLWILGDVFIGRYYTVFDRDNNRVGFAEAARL", "experiment": "Inhibition of human cathepsin D using Mca-GKPILFFRLK(Dnp)-D-Arg-NH2 as substrate at 10 uM incubated for 10 mins prior to substrate addition measured for 1 hr by FRET analysis"}, "[6]": {"target": "Beta-secretase 1 (Homo sapiens) (UniProt P56817)", "sequence (P56817 whole entry)": "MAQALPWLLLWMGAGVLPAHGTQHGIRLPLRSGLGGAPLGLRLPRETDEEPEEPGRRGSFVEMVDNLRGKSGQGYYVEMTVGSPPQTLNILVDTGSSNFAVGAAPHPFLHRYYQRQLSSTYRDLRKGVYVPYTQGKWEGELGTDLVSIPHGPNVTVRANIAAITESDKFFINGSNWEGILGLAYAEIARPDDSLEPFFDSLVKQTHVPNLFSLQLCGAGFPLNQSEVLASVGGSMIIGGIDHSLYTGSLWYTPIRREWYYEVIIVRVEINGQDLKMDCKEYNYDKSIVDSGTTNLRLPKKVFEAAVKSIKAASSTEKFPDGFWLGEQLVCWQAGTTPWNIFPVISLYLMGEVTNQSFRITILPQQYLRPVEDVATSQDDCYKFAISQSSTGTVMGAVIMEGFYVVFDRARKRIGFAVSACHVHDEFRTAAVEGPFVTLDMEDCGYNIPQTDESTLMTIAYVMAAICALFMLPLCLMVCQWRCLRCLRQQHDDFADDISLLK", "experiment": "Inhibition of BACE using SEVNLDAEFK(Dnp)NH2 as substrate at 10 uM incubated for 10 mins prior to substrate addition measured for 1 hr by FRET analysis"}, "Rattus norvegicus": {"test_system": "Rattus norvegicus", "experiment": "Antihypertensive activity in double transgenic rat expressing human renin assessed as reduction in mean arterial blood pressure at 10 mg/kg, po after 24 hrs", "format": "functional, organism-based", "parameters": "dose 10 mg/kg", "conditions": "Artery", "in_short": "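Double transgenic rats expressing human renin and angiotensinogen, with severe hypertension dependent on human renin, received 10 mg/kg orally. Mean arterial pressure was followed over time, including at t = 24 h.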"}, "[7]": {"experiment": "AUC (0 to t) in rat at 8.2 mg/kg, po", "format": "ADME, organism-based", "parameters": "dose 8.2 mg/kg, route oral", "conditions": "plasma", "in_short": "(§2)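 Compounds were dosed as fumarate salts in separate intravenous and oral arms. Oral AUC(0–t), IV half-life, IV clearance, Vss and oral bioavailability (F) were derived from the plasma levels.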"}, "[8]": {"experiment": "Half life in rat at 1.6 mg/kg, iv", "format": "ADME, organism-based", "parameters": "dose 1.6 mg/kg, route intravenous", "conditions": "in vivo", "in_short": "as §2"}, "[9]": {"experiment": "Clearance in rat at 1.6 mg/kg, iv", "format": "ADME, organism-based", "parameters": "dose 1.6 mg/kg, route intravenous", "conditions": "in vivo", "in_short": "as §2"}, "[10]": {"experiment": "Volume of distribution at steady state in rat at 1.6 mg/kg, iv and 8.2 mg/kg, po", "format": "ADME, organism-based", "conditions": "in vivo, read-out: Vdss", "in_short": "as §2"}, "[11]": {"experiment": "Oral bioavailability in rat at 8.2 mg/kg", "format": "ADME, organism-based", "conditions": "in vivo", "in_short": "as §2"}, "[12]": {"experiment": "AUC (0 to t) in rat at 8 mg/kg, po", "format": "ADME, organism-based", "parameters": "dose 8 mg/kg, route oral", "conditions": "plasma", "in_short": "as §2"}, "[13]": {"experiment": "AUC (0 to t) in cynomolgus monkey at 1 mg/kg, po", "format": "ADME, organism-based, Macaca fascicularis", "parameters": "dose 1 mg/kg, route oral", "conditions": "plasma", "in_short": "as §2"}, "[14]": {"experiment": "Half life in cynomolgus monkey at 1 mg/kg, iv", "format": "ADME, organism-based, Macaca fascicularis", "parameters": "dose 1 mg/kg, route intravenous", "conditions": "in vivo", "in_short": "as §2"}, "[15]": {"experiment": "Volume of distribution at steady state in rat at 1.6 mg/kg, iv and 8 mg/kg, po", "format": "ADME, organism-based", "conditions": "in vivo, read-out: Vdss", "in_short": "as §2"}, "[16]": {"experiment": "Volume of distribution at steady state in cynomolgus monkey at 1 mg/kg, iv and 1 mg/kg, po", "format": "ADME, organism-based, Macaca fascicularis", "conditions": "in vivo, read-out: Vdss", "in_short": "as §2"}, "[17]": {"experiment": "Oral bioavailability in rat at 8 mg/kg", "format": "ADME, organism-based", "conditions": "in vivo", "in_short": "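Rats given compound as the fumarate salt, intravenously and by mouth in separate arms. Oral AUC(0–t), IV half-life, IV clearance, Vss and F were tabulated. The oral dose was 8.0 mg/kg, paired with an IV dose of 1.6 mg/kg.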"}, "[18]": {"experiment": "Oral bioavailability in cynomolgus monkey at 1 mg/kg", "format": "ADME, organism-based, Macaca fascicularis", "conditions": "in vivo", "in_short": "as §2"}},
  "note": "Activity calls are given as the source filed them. The rule behind the calls is not given here.",
  "data": [
    {"smiles": "CNC[C@H](C[C@H]1CCCOC1)NC(=O)N1CCC[C@@H]([C@@H](OCCNC(=O)OC)c2cccc(Cl)c2)C1", "values": [
      {"measurement": "IC50", "setting": "Renin [1]", "result": 0.56, "unit": "nM"},
      {"measurement": "IC50", "setting": "Renin [2]", "result": 0.42, "unit": "nM"},
      {"measurement": "IC50", "setting": "Renin [3]", "result": 0.48, "unit": "nM"},
      {"measurement": "IC50", "setting": "Cytochrome P450 3A4", "result": 28000, "unit": "nM"}
    ]},
    {"smiles": "CN[C@H](CNC(=O)N1CCC[C@@H]([C@@H](OCCNC(=O)OC)c2cccc(Cl)c2)C1)C[C@H]1CCCOC1", "values": [
      {"measurement": "inhibition", "setting": "[4]", "result": "< 10", "unit": "%"},
      {"measurement": "inhibition", "setting": "[5]", "result": "< 10", "unit": "%"},
      {"measurement": "inhibition", "setting": "[6]", "result": "< 10", "unit": "%"},
      {"measurement": "Activity", "setting": "Rattus norvegicus", "result": "Active"}
    ]},
    {"smiles": "CNC[C@H](CC1CCCCC1)NC(=O)N1CCC[C@@H]([C@@](O)(CCCCOC)c2cccc(Cl)c2F)C1.O=C(O)/C=C/C(=O)O", "values": [
      {"measurement": "AUC(0-t)", "setting": "[7]", "result": 226, "unit": "ng·h/mL"},
      {"measurement": "half-life", "setting": "[8]", "result": 15.9, "unit": "h"},
      {"measurement": "clearance", "setting": "[9]", "result": 30, "unit": "mL/min/kg"},
      {"measurement": "Vd", "setting": "[10]", "result": 16, "unit": "L/kg"},
      {"measurement": "bioavailability", "setting": "[11]", "result": 5.5, "unit": "%"}
    ]},
    {"smiles": "CNC[C@H](CC1CCOCC1)NC(=O)N1CCC[C@@H]([C@@H](OCCNC(=O)OC)c2cccc(Cl)c2)C1", "values": [
      {"measurement": "IC50", "setting": "Renin [1]", "result": 6.2, "unit": "nM"},
      {"measurement": "IC50", "setting": "Renin [2]", "result": 1.7, "unit": "nM"},
      {"measurement": "IC50", "setting": "Renin [3]", "result": 13.1, "unit": "nM"},
      {"measurement": "IC50", "setting": "Cytochrome P450 3A4", "result": "> 30000", "unit": "nM"}
    ]},
    {"smiles": "CNC[C@@H](NC(=O)N1CCC[C@@H]([C@@H](OCCNC(=O)OC)c2cccc(Cl)c2)C1)[C@@H](O)C1CCCCC1", "values": [
      {"measurement": "IC50", "setting": "Renin [1]", "result": 0.33, "unit": "nM"},
      {"measurement": "IC50", "setting": "Renin [2]", "result": 0.15, "unit": "nM"},
      {"measurement": "IC50", "setting": "Renin [3]", "result": 1.06, "unit": "nM"},
      {"measurement": "IC50", "setting": "Cytochrome P450 3A4", "result": 7100, "unit": "nM"}
    ]},
    {"smiles": "COCCCC[C@@](O)(c1cccc(Cl)c1F)[C@@H]1CCCN(C(=O)NC[C@@H](N)CC2CCCCC2)C1", "values": [
      {"measurement": "IC50", "setting": "Renin [1]", "result": 2.2, "unit": "nM"},
      {"measurement": "IC50", "setting": "Renin [2]", "result": 0.27, "unit": "nM"},
      {"measurement": "IC50", "setting": "Renin [3]", "result": 69, "unit": "nM"},
      {"measurement": "IC50", "setting": "Cytochrome P450 3A4", "result": 2910, "unit": "nM"}
    ]},
    {"smiles": "CNC[C@H](CC1CCCCC1)NC(=O)N1CCC[C@@H]([C@@H](OCCNC(=O)OC)c2cccc(Cl)c2)C1.O=C(O)/C=C/C(=O)O", "values": [
      {"measurement": "AUC(0-t)", "setting": "[12]", "result": 301, "unit": "ng·h/mL"},
      {"measurement": "AUC(0-t)", "setting": "[13]", "result": 130, "unit": "ng·h/mL"},
      {"measurement": "half-life", "setting": "[8]", "result": 16.2, "unit": "h"},
      {"measurement": "half-life", "setting": "[14]", "result": 23.3, "unit": "h"},
      {"measurement": "clearance", "setting": "[9]", "result": 36, "unit": "mL/min/kg"},
      {"measurement": "Vd", "setting": "[15]", "result": 19, "unit": "L/kg"},
      {"measurement": "Vd", "setting": "[16]", "result": 9.8, "unit": "L/kg"},
      {"measurement": "bioavailability", "setting": "[17]", "result": 9.4, "unit": "%"},
      {"measurement": "bioavailability", "setting": "[18]", "result": 9.9, "unit": "%"}
    ]}
  ]
}
